Measurements of several laboratories.
Each line is one published result; the experiments were not run side by side.

| Structure (SMILES) | organism | test | test system | conditions | quantity | value |
| --- | --- | --- | --- | --- | --- | --- |
| C=C[C@]1(C)C[C@@H](OC(=O)CS[C@@H]2C[C@H]3CC[C@@H](C2)N3C)[C@]2(C)[C@H](C)CC[C@]3(CCC(=O)[C@H]32)[C@@H](C)[C@@H]1O | Enterococcus faecalis | microbial growth, agar dilution | ATCC29212 |  | MIC | 128 µg/mL |
| C[C@@H]1[C@H](O)[C@@H](C)/C=C/C=C/C=C/C=C/C=C/C=C/C=C/[C@H](O[C@@H]2O[C@H](C)[C@@H](O)[C@H](N)[C@@H]2O)C[C@@H]2O[C@](O)(C[C@@H](O)C[C@@H](O)[C@H](O)CC[C@@H](O)C[C@@H](O)CC(=O)O[C@H]1C)C[C@H](O)[C@H]2C(=O)O | Aspergillus fumigatus | microbial growth, broth dilution | AF293 | 48 h | MIC | 0.5 µg/mL |
| Cc1c2c(nn1C)CSCc1cc(n(C)n1)CSc1cc(c3ccccc3c1)OCCCc1c(C(=O)O)n(C)c3c-2c(Cl)ccc13 | Enterococcus faecalis | microbial growth, broth dilution |  | clinical isolate | MIC90 | 25 µM |
| Cc1ccc(Nc2cnnc3ccc(-c4ccc(N5CCCN(C)CC5)cc4)cc23)cn1 | Leishmania major | parasite growth |  | intracellular, amastigote | EC50 | > 4.7 µM |
| CNC(=S)NN=Cc1ccc([N+](=O)[O-])cc1 | Leishmania major | parasite growth, MTT |  | 72 h, promastigote | IC50 | 160 µM |
| COc1ccc(Nc2cnnc3ccc(-c4cnc(N5CCN(C)CC5)nc4)cc23)cc1Cl | Leishmania major | parasite growth |  | intracellular, amastigote | EC50 | > 22 µM |
| C/C(=N\C(=N)/N=C(\C)c1c(O)c2ccccc2oc1=O)c1c(O)c2ccccc2oc1=O | Aspergillus glaucus | microbial growth, broth dilution |  | 48 h | MIC | 125 µg/mL |
| CC(=O)NC[C@H]1CN(c2ccc(N3CCOCC3)c(F)c2)C(=O)O1 | Enterococcus faecalis | microbial growth, agar dilution | ATCC29212 |  | MIC | 2 µg/mL |
| Cc1ccc(Nc2cnnc3ccc(-c4ccc(N5CCN(C)CC5)cc4)cc23)cn1 | Leishmania major | parasite growth |  | intracellular, amastigote | EC50 | > 24 µM |
| CN[C@H](CC(C)C)C(=O)N[C@H]1C(=O)N[C@@H](CC(N)=O)C(=O)N[C@H]2C(=O)N[C@H]3C(=O)N[C@H](C(=O)N[C@H](C(=O)O)c4cc(O)cc(O)c4-c4cc3ccc4O)[C@H](O)c3ccc(c(Cl)c3)Oc3cc2cc(c3O[C@@H]2O[C@H](CO)[C@@H](O)[C@H](O)[C@H]2O[C@H]2C[C@](C)(N)[C@H](O)[C@H](C)O2)Oc2ccc(cc2Cl)[C@H]1O | Enterococcus faecalis | microbial growth, broth dilution |  | clinical isolate | MIC90 | 2 µg/mL |
| COc1ccc(Nc2cnnc3cc(-c4cnc(N5CCCN(C)CC5)nc4)ccc23)cc1Cl | Leishmania major | parasite growth |  | intracellular, amastigote | EC50 | > 2.1 µM |
| COc1c(N2C[C@@H]3CCCN[C@@H]3C2)c(F)cc2c(=O)c(C(=O)O)cn(C3CC3)c12 | Enterococcus faecalis | microbial growth, agar dilution | ATCC29212 |  | MIC | 8 µg/mL |
| C/C(=N\N=C(/C)c1c(O)c2ccccc2oc1=O)c1c(O)c2ccccc2oc1=O | Aspergillus glaucus | microbial growth, broth dilution |  | 48 h | MIC | 31.2 µg/mL |
| CN1CCN(c2ccc(-c3ccc4nncc(Nc5cnccn5)c4c3)cc2)CC1 | Leishmania major | parasite growth |  | intracellular, amastigote | EC50 | > 13 µM |
| COc1ccc(C=NNC(=S)Nc2cccnc2)cc1OC | Leishmania major | parasite growth | J774.A1 | 72 h, intracellular, amastigote | IC50 | 886 µM |
| C/C(=N\NC(=O)/N=C(\C)c1c(O)c2ccccc2oc1=O)c1c(O)c2ccccc2oc1=O | Aspergillus glaucus | microbial growth, broth dilution |  | 48 h | MIC | 125 µg/mL |

| Structure (SMILES) | organism | test | test system | conditions | quantity | value |
| --- | --- | --- | --- | --- | --- | --- |
| CN1CCN(c2ccc(-c3ccc4nncc(Nc5ncccn5)c4c3)cc2)CC1 | Leishmania major | parasite growth |  | intracellular, amastigote | EC50 | > 2.5 µM |
| CNC(=S)NN=Cc1ccc(OC)c(OC)c1 | Leishmania major | parasite growth | J774.A1 | 72 h, intracellular, amastigote | IC50 | 60 µM |
| C/C(=N\CCNCCNCC/N=C(\C)c1c(O)c2ccccc2oc1=O)c1c(O)c2ccccc2oc1=O | Aspergillus glaucus | microbial growth, broth dilution |  | 48 h | MIC | 125 µg/mL |
| CC[C@H]1OC(=O)[C@H](C)[C@@H](O[C@H]2C[C@@](C)(OC)[C@@H](O)[C@H](C)O2)[C@H](C)[C@@H](O[C@@H]2O[C@H](C)C[C@H](N(C)C)[C@H]2O)[C@](C)(O)C[C@@H](C)/C(=N\OCOCCOC)[C@H](C)[C@@H](O)[C@]1(C)O | Enterococcus faecalis | microbial growth |  | clinical isolate | MIC50 | > 128 µg/mL |
| COc1ccc(Nc2cnnc3ccc(-c4ccc(N5CCN(C)CC5)cc4)cc23)nc1 | Leishmania major | parasite growth |  | intracellular, amastigote | EC50 | > 23 µM |
| COc1ccc(C=NNC(=S)Nc2cccnc2)cc1 | Leishmania major | parasite growth | J774.A1 | 72 h, intracellular, amastigote | IC50 | 892 µM |
| CC1(C)S[C@@H]2[C@H](NC(=O)[C@H](N)c3ccccc3)C(=O)N2[C@H]1C(=O)O | Enterococcus faecalis | microbial growth |  | clinical isolate | MIC90 | > 128 µg/mL |
| S=C(NN=Cc1ccc(Br)cc1)Nc1cccnc1 | Leishmania major | parasite growth, MTT |  | 72 h, promastigote | IC50 | 891 µM |
| COc1ccc(Nc2cnnc3ccc(-c4cnc(N5CCCN(C)CC5)nc4)cc23)cc1Cl | Leishmania major | parasite growth |  | intracellular, amastigote | EC50 | > 21 µM |
| CNC(=S)NN=Cc1ccc(C)cc1 | Leishmania major | parasite growth | J774.A1 | 72 h, intracellular, amastigote | IC50 | 1110 µM |
| CCCCCCCCCCCC[N+](C)(C)Cc1ccccc1 | Enterococcus faecalis | microbial growth |  |  | MIC | 63 µM |
| CNC(=S)NN=Cc1ccc(OC)cc1 | Leishmania major | parasite growth, MTT |  | 72 h, promastigote | IC50 | 26.7 µM |
| [H]/N=C(\N/C(=N/[H])NCCCCCCNC(=N)NC(=N)Nc1ccc(Cl)cc1)Nc1ccc(Cl)cc1 | Enterococcus faecalis | microbial growth |  |  | MIC | 4 µM |
| CNC(=S)NN=Cc1ccc(Br)cc1 | Leishmania major | parasite growth | J774.A1 | 72 h, intracellular, amastigote | IC50 | 31.8 µM |
| C/C(=N\C(=S)/N=C(\C)c1c(O)c2ccccc2oc1=O)c1c(O)c2ccccc2oc1=O | Aspergillus glaucus | microbial growth, broth dilution |  | 48 h | MIC | 31.2 µg/mL |
